Measurements of several laboratories.
Each line is one published result; the experiments were not run side by side.
Target: Cyclin-dependent kinase 7 (CDK7, Homo sapiens, UniProt P50613)

With O=C(NCCCN1CCOCC1)c1ccc(Nc2nccc(-c3cc4ccccc4s3)n2)cc1 the remaining binding was 40% (binding; competition with immobilised ligand; 1 µM).
With Cc1cnn2ncc(-c3ccnc(N(C)C)n3)c2c1 the remaining binding was 61% (binding; 1 µM).
For CC(C)(C)c1ccc(-c2nc(CBr)nn2-c2cccc(O)c2)cc1, the remaining binding was 89% (cell-free assay; competition with immobilised ligand; 10 µM).
The remaining binding of COc1ccc2c(c1)O[C@H](c1ccc(OC)c(OC)c1)C[C@@H]2NC(=O)C1(c2ccc3c(c2)OC(F)(F)O3)CC1 is reported as 85% (cell-free assay; competition with immobilised ligand; 1 µM).
The remaining binding of O=C(NCC1CCOCC1)c1n[nH]cc1NC(=O)c1c(F)cccc1F is reported as 31% (binding; competition with immobilised ligand; 1 µM).
CCC(=O)N[C@@H]1CC[C@H](C(=O)N(C)c2ccc(-c3nc4ccccc4o3)cc2)C1 has a remaining binding of 85% (cell-free assay; competition with immobilised ligand; 1 µM).
CN(C)c1nccc(-c2cnc3ncccn23)n1 gave a remaining binding of 29% (binding; 1 µM).
With O=C(Nc1cccnn1)N1CC(C/C=C/c2cncc(Oc3ccc(C(F)(F)F)cn3)n2)C1 the remaining binding was 81% (cell-free assay; competition with immobilised ligand; 1 µM).
For O=C(NCCCN1CCOCC1)c1ccc(Nc2ncc(Cl)c(-c3ccc(Cl)s3)n2)cc1, the remaining binding was 2.5% (binding; competition with immobilised ligand; 1 µM).
The remaining binding of COc1ccnn2ncc(-c3ccnc(N(C)C)n3)c12 is reported as 85% (binding; 1 µM).
Cn1nc(C(F)(F)F)cc1-c1cnc(N2CCc3cc(S(=O)(=O)Nc4c(F)cc(Cl)cc4F)cc(N4CCCC4=O)c32)nc1 has a remaining binding of 75% (cell-free assay; competition with immobilised ligand; 1 µM).
The remaining binding of FC(F)(F)Oc1cccc(-c2cnc3ccc(-c4ccncc4)nn23)c1 is reported as 0.85% (cell-free assay; competition with immobilised ligand; 5 µM).
COc1cnc(Nc2cccc(S(N)(=O)=O)c2)nc1N1CCN(c2ccccc2)CC1 has a remaining binding of 84% (binding; competition with immobilised ligand; 1 µM).
With C[C@@H]1CCN(c2nccc(-c3cnn4ncccc34)n2)C1 the remaining binding was 35% (binding; 1 µM).
With CCC(=N\O)/C(C)=C/c1ccc(F)cc1 the remaining binding was 60% (cell-free assay; competition with immobilised ligand; 1 µM).
C[C@@H]1CN(c2ccc3ncc(-c4ccc5[nH]nc(C6CC6)c5c4)n3n2)C[C@H](C)O1 has a remaining binding of 23% (binding; competition with immobilised ligand; 0.5 µM).
N#Cc1ccccc1CSc1nnc2c(n1)[nH]c1ccccc12 gave a remaining binding of 94% (binding; competition with immobilised ligand; 10 µM).
O=C(O)c1cc(-c2ccc(C3CCNCC3)cc2)c2ccc(-c3ccc(C(F)(F)F)cc3)cc2c1 has a remaining binding of 82% (cell-free assay; competition with immobilised ligand; 1 µM).
For CN(C)c1ncc(F)c(-c2cnn3ncccc23)n1, the remaining binding was 78% (binding; 1 µM).
The remaining binding of O=C(O)[C@@H]1[C@@H](Cn2nnc3ccccc3c2=O)CC[C@H]1C(=O)c1ccc(OCCC2CCOCC2)cc1 is reported as 86% (cell-free assay; competition with immobilised ligand; 1 µM).
With COc1ncc2cc3ccccc3nc2c1C#N the remaining binding was 100% (cell-free assay; competition with immobilised ligand; 5 µM).
N[C@H]1CCN(c2nccc(-c3cnn4ncccc34)n2)C1 has a remaining binding of 59% (binding; 1 µM).
O=C(c1ccc(Nc2ncc(Cl)c(-c3ccc(Cl)s3)n2)cc1)N1CCC(N2CCCC2)CC1 gave a remaining binding of 0.55% (binding; competition with immobilised ligand; 1 µM).
